From the RNAGym collection of RNA variant scans (doi:10.1126/science.aae0568)
Fewer inactive variants are shown than the library holds.

B1: tRNA (parent)
chain: GUUCCGUUGGCGUAAUGGUAACGCGUCUCCCUCCUAAGGAGAAGACUGCGGGUUCGAGUCCCGUACGGAACG

Variants of: B1
Assay: yeast fitness relative to wild type (ratio to wild type); higher = fitter; tRNA-Arg(CCU), competitive growth, 37 C, YPD
Method in brief: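 Variants of the tRNA-Arg(CCU) gene were chemically synthesised with a 3% per-site mutation rate across 69 sites and placed at the native genomic locus in Saccharomyces cerevisiae. Six parallel replicates of the pooled strains were competed in YPD at 37°C for 24 hours, and gene amplicons from the start and end populations were read by 100-nucleotide paired-end sequencing. Darwinian fitness relative to wild type was derived from changes in genotype frequencies. Genotypes required ≥ 100 starting reads, and estimates < 0.5 were set to 0.5.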

Going from GUUGCGUUGGCGUAAUGGUAACGUGUCUCCCUCCUAAGGAGAAGACUGCGGGUUCGAGUCCCGUACGGUACG to GUUGCGUUGGCGUAAUGGUAACGAGUCUCCCUCCUAAGAAGUAGACAGCGGGUUCGAGUGCCGUACGGAACG, the yeast fitness falls from 0.652 to at most 0.5.

Compared with GUUGCGUUGGCGUAAUGGUAAUGCGUCUCCCUCCUAAGGAGAAGACUGCGGGUUCGAGUCCCGUACGCAACG, GUUGCGUUGGCGUAAUGGUAACGCGUGUCCCUCCUAAGGAGAAGACUGCGGGUUCGAGUCCCGUUCGUAACG is higher in yeast fitness: at most 0.5 for the first, 0.562 for the second.

First: GUUGCGUUGGCGUAAUGGUAACGCGUGUCGCUCCUAAGGAGAAGACUGUGGGUUCGAGUUCCCUACGGAACG
Second: GUUGCGUUGGCGUAAUGGUAACGCGUAUCCCUCCUGAGGAGAAGACUGCGGGUUCGAGUCCCGUACGGAACG
The yeast fitness of the first is higher: 0.562 for the first, 0.534 for the second.

GUUGCGUUGGCGUAAUGGUAAUGCGUCUCCCUCCUAAGGAGAAGACUGCGGGUUGGAGUCCCGUACGGAACG and GUUGCGUUGGCGUAAUGGUAACGUGUCUCACUCCUAAGGAGAAGACUGCGGCUUCGAGUCCCGUACGGAACG cannot be ordered by yeast fitness: at most 0.5 for the first, at most 0.5 for the second.

GUUGCGUUGGCGUAAUGGUAAUGCGUCUCCCUCGUAAGGAGAAGACUGCGGGUUCGAGUCCCCUACGGAACG and GUUGCGUUGGCGUAAUGGUAACGGGUCUCUCUCCUAAGGAGAAGAGUGCGGGUUCGAGUCCCGUACGGAACG cannot be ordered by yeast fitness: at most 0.5 for the first, at most 0.5 for the second.

GUUGCGUUGGCGUAAUGGUAACGUGUCUCCCGCCUAAGGUGAAGACUGCGGGUUCGAGUCCCGGACGGAACG and GUUGCGUUGGCGUAAUGGUAACGCGUGUCCCUCUUACGGAGAAGACUGCGGGUUUGAGUCCCGUACGGAACG cannot be ordered by yeast fitness: at most 0.5 for the first, at most 0.5 for the second.

First: GUUGCGUUGGCGUAAUGGUAACGCGUAUCCCUCCUAAGGAGAAGACUACGGGUUCGAGUCCCGUACGGAACG
Second: GUUGCGUUGGCGUAAUGGUAAUGCGUCUCCCUCCUAAGGAGAAGACUGCCGGUUCGAGUCCCGUACGGAACG
The yeast fitness of the first is higher: 0.571 for the first, at most 0.5 for the second.

Compared with GUUGCGUUGGCGUAAUGGUAAUGCGUCUCCCUCCUAAGGAGAAGAGUGCGGGUUCGAGUCCCAUACGGAACG, GUUGCGUUGGCGUAAUGGUAACGGGUCUCCCUGCUAAGGAGAAGACUGCGGGUUCGAGUCCCAUACGGAACG is higher in yeast fitness: at most 0.5 for the first, 0.554 for the second.

GUUGCGUUGGCGUAAUGGUAACGGGGCUCCCUCCUAAGCAGAAGACUGGGGGUUCGAGUCCCGUGCGGAACG and GUUGCGUUGGCGUAAUGGUAAGGCGUCUACCUCCUAAGGAGAAGACUGCGGGUUCGAGUCCCGUCCGGAACG cannot be ordered by yeast fitness: at most 0.5 for the first, at most 0.5 for the second.

GUUGCGUUGGCGUAAUGGUAACGCGUAUCCCUCCUAAGGAGAAGACUGCGGGUUCGAGUCACGUAUGGCACG and GUUGCGUUGGCGUAAUGGUAAUGCGUCUCCCUCCUAACGAGAAGACUGCGGGUUCGAGUCCCGUACGGAACG cannot be ordered by yeast fitness: at most 0.5 for the first, at most 0.5 for the second.

GUUGCGUUGGCGUAAUGGUAACGAGUCUCCCUCCUAAGGAGAAGAUUGCGGGUUCGAGUCCCGCACGGAACG and GUUGCGUUGGCGUAAUGGUAACGCGUAUCCCUCCUAAGGAGAAGAUUGCGGGUUCGAGUCCCGUACCGAACG cannot be ordered by yeast fitness: at most 0.5 for the first, at most 0.5 for the second.

GUUGCGUUGGCGUAAUGGUAAGGCGUCUCCCUCCUAAGGAGAAGCCUGCGGGUUUGAGUCCCGUACGGAACG and GUUGCGUUGGCGUAAUGGUAAUGCGUCUCCCUCGUUAGGAGAAGACUGCGGGUUCGAGUCCCGUACGGAACG cannot be ordered by yeast fitness: at most 0.5 for the first, at most 0.5 for the second.

GUUGCGUUGGCGUAAUGGUAACGCGUAUCCUUCCUAAGGAGAAGACUGCGGGUUCGAGUCCCGUACGGAACG and GUUGCGUUGGCGUAAUGGUAACGGGUACCCCUCCUAAGGAGAAGACUGCGGGUUCGAGUCCCGUUCGGAACG cannot be ordered by yeast fitness: at most 0.5 for the first, at most 0.5 for the second.

Compared with GUUGCGUUGGCGUAAUGGUAACGAGUCUCCCUCCUAAGGAGAAGACUGCGGGUUCGAGUCCCGUACGGAACG, GUUGCGUUGGCGUAAUGGUAACGUGUCUCCCUCCUAAGGAGAAGACUGCGGGUUCGAGUCCAGUAUGGAACG is lower in yeast fitness: 0.634 for the first, at most 0.5 for the second.

Compared with GUUGCGUUGGCGUAAUGGUAACGUGUCUCCCUCCUAAGGAGAAGACCGCGGGUUCGAGUCCCGUACGGAACG, GUUGCGUUGGCGUAAUGGUAACGAGUCUCCCUCAUAAGGAGAAGACUGCGGGUUCGAGUCCCGUACGGAACG is lower in yeast fitness: 0.673 for the first, 0.563 for the second.

Compared with GUUGCGUUGGCGUAAUGGUAAUGCGUCUCCCCCCUAAGGAGAAGACUGCGGGUUCGAGUCCCGCACGGAACG, GUUGCGUUGGCGUAAUGGUAAGGCGUCUCCCUCCUAAGGAGAAGACUGCGGGUUCGAGUCCCGUACGGAACG is higher in yeast fitness: at most 0.5 for the first, 0.787 for the second.

Going from GUUGCGUUGGCGUAAUGGUAAUGCGUCUCCCUCCUAAGGAGAAGACUGCGGGUUCGAGUCCCGUACGGAACG to GUUGCGUUGGCGUAAUGGUAACGCGUAUCCCUCCUAAGGAGAAGACUGCGGGUUCGAGUCCCGUACGGAACG, the yeast fitness falls from 0.976 to 0.734.

Compared with GUUGCGUUGGCGUAAUGGUAACGCGUUUCCCUCCUAAGGAGAAGACUGCGGGUUCGAGUCCCGUACGGAACG, GUUGCGUUGGCGUAAUGGUAAGGCGUCUCCCUUCUCAGGUGAAGACUGCGGGUUCGAGUCCCGUACGGAACG is lower in yeast fitness: 0.789 for the first, 0.663 for the second.

GUUGCGUUGGCGUAAUGGUAAUGCGUCUCCCUCGUUAGGAGAAGACUGCGGGUUCGAGUCUCGUACGGAACG and GUUGCGUUGGCGUAAUGGUAAGGCGUCUCCCUGCUCAGGAGAAGACUGCGGGUUCGAGUCCCGUGCGGAACG cannot be ordered by yeast fitness: at most 0.5 for the first, at most 0.5 for the second.
